Test results as given in ChEMBL document CHEMBL1133089 (J Med Chem, 2000).

How the values were obtained:
[1] = biological target: Neuronal acetylcholine receptor; alpha4/beta2 (Rattus norvegicus, UniProt P09483+P12390); experiment: Binding affinity in rat forebrain against Nicotinic acetylcholine receptor alpha4-beta2
How it was run: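 Captured on GF/B filters treated with 0.01% PEI and counted by scintillation. Nonspecific binding taken with 100 µM carbachol. IC50 fitted from five concentrations run in triplicate.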

[2] = biological target: T1, Neuronal acetylcholine receptor subunit alpha-7 (Rattus norvegicus, UniProt Q05941); experiment: Binding affinity in rat hippocampi against Nicotinic acetylcholine receptor alpha7; assay type: tissue-based, Hippocampus
T1 sequence (Q05941 whole entry): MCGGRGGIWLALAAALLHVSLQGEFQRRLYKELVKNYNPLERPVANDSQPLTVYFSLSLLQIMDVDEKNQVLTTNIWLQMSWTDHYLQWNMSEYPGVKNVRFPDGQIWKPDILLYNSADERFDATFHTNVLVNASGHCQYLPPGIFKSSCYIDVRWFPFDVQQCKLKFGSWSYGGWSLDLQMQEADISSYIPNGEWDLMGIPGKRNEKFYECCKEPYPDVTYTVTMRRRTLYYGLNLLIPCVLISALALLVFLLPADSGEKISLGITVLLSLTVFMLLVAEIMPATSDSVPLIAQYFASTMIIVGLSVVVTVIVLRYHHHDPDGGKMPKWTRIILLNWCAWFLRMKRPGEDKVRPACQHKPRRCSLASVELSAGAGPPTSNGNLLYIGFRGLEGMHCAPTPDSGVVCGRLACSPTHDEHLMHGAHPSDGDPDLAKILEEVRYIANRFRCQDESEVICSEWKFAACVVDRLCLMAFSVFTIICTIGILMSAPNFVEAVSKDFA
How it was run: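 Incubated with 5 nM [¹²⁵I]α-bungarotoxin and 1 mg/mL BSA for 2 h at 21 °C. Collected on GF/C filters pretreated with 1% BSA/0.01% PEI. IC50 from six concentrations in triplicate.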

[3] = biological target: T1, Neuronal acetylcholine receptor subunit alpha-7; experiment: Potency was determined by measuring current activation in Xenopus oocytes expressing rat alpha-7 nAChRs; assay type: cell-based, Oocyte
How it was run: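 Xenopus oocytes injected with cRNA for rat α7 nAChR and recorded 3-10 days after injection. Read-out is evoked current activation. Intrinsic activity scaled in each oocyte to the current elicited by 3 mM acetylcholine, set as 100%.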

Neuronal acetylcholine receptor; alpha4/beta2, sequence (P09483 whole entry): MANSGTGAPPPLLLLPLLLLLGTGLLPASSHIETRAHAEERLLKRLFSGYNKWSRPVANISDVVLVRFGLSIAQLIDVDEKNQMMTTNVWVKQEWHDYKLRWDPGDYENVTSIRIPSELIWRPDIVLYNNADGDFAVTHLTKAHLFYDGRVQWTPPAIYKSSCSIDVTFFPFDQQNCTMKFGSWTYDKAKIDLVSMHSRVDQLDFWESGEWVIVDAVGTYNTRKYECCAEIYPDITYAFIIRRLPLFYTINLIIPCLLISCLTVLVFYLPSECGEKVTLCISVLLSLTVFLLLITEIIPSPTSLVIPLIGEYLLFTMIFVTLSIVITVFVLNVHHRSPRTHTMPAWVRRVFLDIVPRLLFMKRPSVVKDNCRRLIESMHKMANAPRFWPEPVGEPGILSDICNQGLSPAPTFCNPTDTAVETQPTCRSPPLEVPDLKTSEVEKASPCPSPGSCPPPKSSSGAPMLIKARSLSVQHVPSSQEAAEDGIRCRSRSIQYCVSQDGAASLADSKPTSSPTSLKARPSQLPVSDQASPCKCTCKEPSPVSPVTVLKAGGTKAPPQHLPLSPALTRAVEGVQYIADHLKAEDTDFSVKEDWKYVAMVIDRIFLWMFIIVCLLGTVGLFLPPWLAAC
Neuronal acetylcholine receptor; alpha4/beta2, sequence (P12390 whole entry): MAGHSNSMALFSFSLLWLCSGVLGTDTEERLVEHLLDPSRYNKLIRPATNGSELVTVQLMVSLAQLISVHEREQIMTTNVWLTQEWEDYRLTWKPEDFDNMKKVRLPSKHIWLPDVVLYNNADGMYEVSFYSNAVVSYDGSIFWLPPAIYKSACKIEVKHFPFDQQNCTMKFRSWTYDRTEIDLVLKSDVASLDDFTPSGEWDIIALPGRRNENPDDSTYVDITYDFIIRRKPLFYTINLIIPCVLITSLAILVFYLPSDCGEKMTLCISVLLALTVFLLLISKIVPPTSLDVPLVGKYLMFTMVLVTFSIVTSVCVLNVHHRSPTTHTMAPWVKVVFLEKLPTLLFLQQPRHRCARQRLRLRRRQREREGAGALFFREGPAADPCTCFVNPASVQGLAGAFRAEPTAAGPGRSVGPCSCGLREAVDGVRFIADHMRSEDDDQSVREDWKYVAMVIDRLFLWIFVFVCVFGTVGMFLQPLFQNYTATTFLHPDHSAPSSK

SMILES	Ki [1]	Ki [2]	EC50 [3]
CCN1CC2(CN3CCC2CC3)OC1=O (configuration not stated)	0.17 µM	0.69 µM	
CN1C(=O)NCC12CN1CCC2CC1 (configuration not stated)		> 13 µM	
O=C1NC2(CO1)CN1CCC2CC1 (configuration not stated)		> 4.3 µM	
O=C1CC2(CN1)CN1CCC2CC1 (configuration not stated)		4 µM	
O=C1NCC2(CN3CCC2CC3)N1 (configuration not stated)		> 13 µM	
O=C1NCC2(CN3CCC2CC3)O1 (single isomer, unassigned; (-))			21000 µM
